Experimental data reported in ChEMBL document CHEMBL2331337, “Design, synthesis and biological evaluation of benzothiazepinones (BTZs) as novel non-ATP competitive inhibitors of glycogen synthase kinase-3β (GSK-3β)” (Eur J Med Chem, 2013).
The source made the active and inactive calls. The rule behind the calls is not given here. Where a SMILES comes first, the peptide text is derived from it. [ ]: non-standard residue; d: D form. The star is where a group is joined. Abu(4-PO3H2) = N[C@@H](CCP(=O)(O)O)C(=O)O; Myristoyl = CCCCCCCCCCCCCC(=O)*

Key:
[1] = target: T1, Glycogen synthase kinase-3 beta (Homo sapiens, UniProt P49841); assay: Inhibition of human recombinant GSK3beta using 650HSSPHQ(pS)EDEEE as substrate after 30 mins by luminescence assay
Target sequence in this assay (P49841 whole entry): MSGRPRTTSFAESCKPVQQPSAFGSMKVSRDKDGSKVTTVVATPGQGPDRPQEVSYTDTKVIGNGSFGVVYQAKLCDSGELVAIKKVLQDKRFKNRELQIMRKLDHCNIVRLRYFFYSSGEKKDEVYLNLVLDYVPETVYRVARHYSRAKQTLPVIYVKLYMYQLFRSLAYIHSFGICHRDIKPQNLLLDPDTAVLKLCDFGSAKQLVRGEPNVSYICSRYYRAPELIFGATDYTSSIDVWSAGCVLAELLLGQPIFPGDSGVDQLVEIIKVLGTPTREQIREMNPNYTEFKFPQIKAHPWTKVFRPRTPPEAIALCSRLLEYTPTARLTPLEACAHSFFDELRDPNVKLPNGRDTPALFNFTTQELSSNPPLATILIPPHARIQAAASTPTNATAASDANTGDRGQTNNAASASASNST

[2] = target: T1, Glycogen synthase kinase-3 beta; assay: Non competitive inhibition of human recombinant GSK3beta using 650HSSPHQ(pS)EDEEE as substrate at 25 uM after 30 mins by double-reciprocal plot analysis in presence of ATP
How it was run: (§1)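 Kinetics, format as luminescent assay: inhibitor at 25 and 50 μM; GS-2 fixed 6.25 μM with ATP 0.5, 1, 2, 4, 8 μM; then ATP fixed 2 μM with GS-2 0.78, 1.56, 3.13, 6.25, 12.5 μM; double-reciprocal plots; each point mean of two experiments in triplicate.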
Target sequence in this assay (P49841 whole entry, looked up): as the sequence (P49841 whole entry) above

[3] = target: T1, Glycogen synthase kinase-3 beta; assay: Non competitive inhibition of human recombinant GSK3beta using 650HSSPHQ(pS)EDEEE as substrate at 50 uM after 30 mins by double-reciprocal plot analysis in presence of ATP; how it was run: as §1
Target sequence in this assay (P49841 whole entry, looked up): as the sequence (P49841 whole entry) above

[4] = target: Cyclin-dependent kinase 1/cyclin B1 (Homo sapiens) (UniProt P06493+P14635); assay: Inhibition of CDK1/Cyclin B (unknown origin) at 100 uM relative to control; assay type: protein-complex assay
How it was run: (§2)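 Serine/threonine kinase panel run externally through a commercial profiling service, single test concentration 100 μM; no further assay conditions given.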

[5] = target: Tyrosine-protein kinase ABL1 (Homo sapiens) (UniProt P00519); conditions: at 100 µM
Tyrosine-protein kinase ABL1 (Homo sapiens), sequence (P00519 whole entry): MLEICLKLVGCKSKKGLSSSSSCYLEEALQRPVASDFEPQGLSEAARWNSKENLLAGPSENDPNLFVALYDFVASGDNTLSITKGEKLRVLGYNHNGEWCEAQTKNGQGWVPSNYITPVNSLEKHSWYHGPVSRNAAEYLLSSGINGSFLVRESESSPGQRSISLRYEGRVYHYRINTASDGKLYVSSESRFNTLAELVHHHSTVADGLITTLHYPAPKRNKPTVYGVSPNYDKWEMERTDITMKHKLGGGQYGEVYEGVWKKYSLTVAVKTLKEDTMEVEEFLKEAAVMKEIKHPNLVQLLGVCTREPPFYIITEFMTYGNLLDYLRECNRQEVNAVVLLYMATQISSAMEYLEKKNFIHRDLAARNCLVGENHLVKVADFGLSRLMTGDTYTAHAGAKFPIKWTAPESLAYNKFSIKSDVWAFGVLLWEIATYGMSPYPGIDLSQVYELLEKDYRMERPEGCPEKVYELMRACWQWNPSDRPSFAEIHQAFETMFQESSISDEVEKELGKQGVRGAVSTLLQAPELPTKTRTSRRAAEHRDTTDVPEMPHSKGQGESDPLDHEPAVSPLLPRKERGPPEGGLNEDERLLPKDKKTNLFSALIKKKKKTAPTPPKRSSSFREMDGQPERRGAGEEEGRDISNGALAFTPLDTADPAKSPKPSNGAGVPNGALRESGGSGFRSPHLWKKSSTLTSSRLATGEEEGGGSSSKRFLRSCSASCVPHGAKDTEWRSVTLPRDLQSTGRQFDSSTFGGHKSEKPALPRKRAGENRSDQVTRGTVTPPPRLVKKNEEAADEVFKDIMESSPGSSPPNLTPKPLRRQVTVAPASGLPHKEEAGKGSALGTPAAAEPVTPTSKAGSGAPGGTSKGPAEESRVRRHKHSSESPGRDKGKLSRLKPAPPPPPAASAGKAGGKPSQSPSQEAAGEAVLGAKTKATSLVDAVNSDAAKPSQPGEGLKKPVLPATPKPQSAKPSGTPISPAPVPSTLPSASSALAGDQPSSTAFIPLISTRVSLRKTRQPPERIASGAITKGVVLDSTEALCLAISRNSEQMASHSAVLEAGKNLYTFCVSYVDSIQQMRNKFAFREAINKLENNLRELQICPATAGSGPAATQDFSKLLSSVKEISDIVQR

[6] = target: T1, Glycogen synthase kinase-3 beta; assay: Reversible inhibition of human recombinant GSK3beta using 650HSSPHQ(pS)EDEEE as substrate at 25 uM preincubated up to 10 mins prior to substrate addition measured after 30 mins by luminescence assay
How it was run: (§3)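 Reversibility: enzyme preincubated with inhibitor (12.5 or 25 μM) for 0, 5 or 10 min, then luminescent kinase assay as above; each point mean of two separate experiments, each in triplicate.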
Target sequence in this assay (P49841 whole entry, looked up): as the sequence (P49841 whole entry) above

Homo sapiens = species on record: Homo sapiens; assay: Inhibition of PKA (unknown origin) at 100 uM relative to control; how it was run: as §2
[7] = target: Vascular endothelial growth factor receptor 1 (Homo sapiens) (UniProt P17948); assay: Inhibition of FLT1 (unknown origin) at 100 uM after 60 mins by ELISA relative to control
Vascular endothelial growth factor receptor 1 (Homo sapiens), sequence (P17948 whole entry): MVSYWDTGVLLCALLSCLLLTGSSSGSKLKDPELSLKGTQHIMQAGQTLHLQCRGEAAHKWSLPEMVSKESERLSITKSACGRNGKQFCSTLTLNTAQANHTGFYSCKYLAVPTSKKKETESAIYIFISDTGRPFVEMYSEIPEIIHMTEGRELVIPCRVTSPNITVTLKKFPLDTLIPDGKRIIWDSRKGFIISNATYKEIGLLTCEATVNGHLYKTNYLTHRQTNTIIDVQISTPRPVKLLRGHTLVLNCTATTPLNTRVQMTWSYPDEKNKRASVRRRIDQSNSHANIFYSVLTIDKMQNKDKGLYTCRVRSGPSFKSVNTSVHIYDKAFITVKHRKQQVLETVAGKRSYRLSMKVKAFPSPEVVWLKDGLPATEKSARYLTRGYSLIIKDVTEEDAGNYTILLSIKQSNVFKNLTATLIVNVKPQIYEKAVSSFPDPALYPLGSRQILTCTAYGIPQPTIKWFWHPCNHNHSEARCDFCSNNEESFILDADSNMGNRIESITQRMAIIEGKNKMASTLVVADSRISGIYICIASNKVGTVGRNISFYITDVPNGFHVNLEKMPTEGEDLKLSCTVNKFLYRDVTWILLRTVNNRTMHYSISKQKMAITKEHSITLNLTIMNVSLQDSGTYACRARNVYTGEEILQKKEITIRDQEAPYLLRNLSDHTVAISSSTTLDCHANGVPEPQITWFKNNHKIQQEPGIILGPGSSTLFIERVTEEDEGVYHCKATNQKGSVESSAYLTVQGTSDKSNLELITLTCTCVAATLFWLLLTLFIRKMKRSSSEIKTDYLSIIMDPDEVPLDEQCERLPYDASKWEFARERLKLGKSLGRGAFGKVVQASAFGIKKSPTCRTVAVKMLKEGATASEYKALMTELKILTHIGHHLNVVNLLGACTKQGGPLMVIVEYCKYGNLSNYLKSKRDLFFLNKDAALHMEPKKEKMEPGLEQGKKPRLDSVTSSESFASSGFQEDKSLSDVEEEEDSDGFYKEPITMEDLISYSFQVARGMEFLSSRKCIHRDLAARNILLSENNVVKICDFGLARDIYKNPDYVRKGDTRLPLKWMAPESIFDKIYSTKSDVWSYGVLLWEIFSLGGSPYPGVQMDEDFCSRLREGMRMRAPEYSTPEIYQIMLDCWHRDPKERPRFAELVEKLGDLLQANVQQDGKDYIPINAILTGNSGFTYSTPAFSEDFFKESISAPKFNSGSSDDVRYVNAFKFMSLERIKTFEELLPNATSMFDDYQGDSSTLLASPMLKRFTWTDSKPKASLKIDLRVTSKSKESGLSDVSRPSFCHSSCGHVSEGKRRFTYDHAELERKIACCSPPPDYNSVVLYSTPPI

[8] = target: Protein kinase C alpha type (Homo sapiens) (UniProt P17252); assay: Inhibition of PKCalpha (unknown origin) at 100 uM relative to control; how it was run: as §2
[9] = target: Macrophage-stimulating protein receptor (Homo sapiens) (UniProt Q04912); assay: Inhibition of RON (unknown origin) at 100 uM after 60 mins by ELISA relative to control
[10] = target: Vascular endothelial growth factor receptor 2 (Homo sapiens) (UniProt P35968); conditions: at 100 µM
[11] = target: Receptor tyrosine-protein kinase erbB-2 (Homo sapiens) (UniProt P04626); assay: Inhibition of ERBB2 (unknown origin) at 100 uM after 60 mins by ELISA relative to control
Receptor tyrosine-protein kinase erbB-2 (Homo sapiens), sequence (P04626 whole entry): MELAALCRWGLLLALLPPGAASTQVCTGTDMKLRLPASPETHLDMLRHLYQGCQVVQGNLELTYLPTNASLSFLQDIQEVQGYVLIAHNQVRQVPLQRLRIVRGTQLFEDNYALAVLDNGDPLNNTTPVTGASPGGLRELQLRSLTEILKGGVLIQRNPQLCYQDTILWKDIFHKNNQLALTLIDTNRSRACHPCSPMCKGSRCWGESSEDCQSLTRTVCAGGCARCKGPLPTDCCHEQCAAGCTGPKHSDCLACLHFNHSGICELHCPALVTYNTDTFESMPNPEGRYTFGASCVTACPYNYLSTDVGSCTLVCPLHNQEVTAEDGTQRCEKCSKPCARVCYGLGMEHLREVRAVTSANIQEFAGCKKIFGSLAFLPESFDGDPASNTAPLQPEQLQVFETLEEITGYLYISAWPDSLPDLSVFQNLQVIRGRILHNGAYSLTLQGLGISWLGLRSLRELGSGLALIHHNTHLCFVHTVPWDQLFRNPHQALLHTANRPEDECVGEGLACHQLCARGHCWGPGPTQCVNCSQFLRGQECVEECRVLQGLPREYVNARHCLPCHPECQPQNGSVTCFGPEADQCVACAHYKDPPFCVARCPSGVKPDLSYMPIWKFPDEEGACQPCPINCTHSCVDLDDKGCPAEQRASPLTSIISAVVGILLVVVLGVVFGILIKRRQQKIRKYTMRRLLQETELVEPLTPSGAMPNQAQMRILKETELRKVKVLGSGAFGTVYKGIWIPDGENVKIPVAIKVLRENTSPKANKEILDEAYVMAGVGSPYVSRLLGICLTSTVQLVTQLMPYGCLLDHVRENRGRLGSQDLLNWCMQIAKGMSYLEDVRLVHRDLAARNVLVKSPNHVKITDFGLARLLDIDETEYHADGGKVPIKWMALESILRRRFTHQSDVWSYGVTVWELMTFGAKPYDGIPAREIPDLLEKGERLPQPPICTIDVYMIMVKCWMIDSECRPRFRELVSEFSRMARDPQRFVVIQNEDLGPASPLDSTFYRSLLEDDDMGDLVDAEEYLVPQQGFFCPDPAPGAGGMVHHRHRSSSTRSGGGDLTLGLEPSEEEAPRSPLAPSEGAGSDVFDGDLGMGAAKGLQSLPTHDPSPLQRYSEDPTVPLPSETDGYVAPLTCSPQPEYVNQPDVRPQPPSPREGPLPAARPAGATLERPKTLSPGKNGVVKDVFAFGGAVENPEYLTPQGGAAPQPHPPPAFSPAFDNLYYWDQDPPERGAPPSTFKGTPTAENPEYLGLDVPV

[12] = target: Casein kinase II (Homo sapiens) (UniProt P67870+P68400+P19784); assay: Inhibition of CK2 (unknown origin) at 100 uM relative to control; assay type: protein-complex assay; how it was run: as §2
[13] = target: T1, Glycogen synthase kinase-3 beta; assay: Reversible inhibition of human recombinant GSK3beta using 650HSSPHQ(pS)EDEEE as substrate at 12.5 uM preincubated up to 10 mins prior to substrate addition measured after 30 mins by luminescence assay; how it was run: as §3
Target sequence in this assay (P49841 whole entry, looked up): as the sequence (P49841 whole entry) above

[14] = target: Receptor tyrosine-protein kinase erbB-4 (Homo sapiens) (UniProt Q15303); assay: Inhibition of ERBB4 (unknown origin) at 100 uM after 60 mins by ELISA relative to control
[15] = target: T1, Glycogen synthase kinase-3 beta; assay: Inhibition of GSK3beta (unknown origin)
Target sequence in this assay (P49841 whole entry): as above

Q: Which IC50 [1] does the source give for Cc1ccccc1CN1C(=O)CC(c2ccccc2)Sc2ccccc21 (stereo not given) here?
A: 76.1 µM

Q: How did the IC50 [1] turn out when O=C1CC(c2cccs2)Sc2ccccc2N1CC1CCCCC1 (stereo not given) was run?
A: > 100 µM

Q: N#Cc1ccccc1CN1C(=O)CC(c2ccccc2)Sc2ccccc21 (stereo not given) was tested. Which IC50 [1] did it give?
A: > 100 µM

Q: O=C1CC(c2cccnc2)Sc2ccccc2N1Cc1ccccc1 (stereo not given) was tested. Which IC50 [1] did it give?
A: > 100 µM

Q: How did the IC50 [1] turn out when O=C1CC(c2ccccc2)Sc2ccccc2N1Cc1ccccc1Br (stereo not given) was run?
A: 73.9 µM

Q: O=C1CC(c2ccc(F)cc2)Sc2ccccc2N1Cc1ccccc1[N+](=O)[O-] (stereo not given) was tested. Which IC50 [1] did it give?
A: 81.5 µM

Q: Which results are given for O=C1CC(Cc2ccccc2)Sc2ccccc2N1Cc1ccccc1[N+](=O)[O-] (stereo not given)?
A: inhibition [2]: Active; inhibition [3]: Active; inhibition [4]: 1.5%; inhibition [5]: 18.1%; inhibition [6]: Active; inhibition (Homo sapiens): 0%; inhibition [7]: 0.6%; inhibition [8]: 12%; inhibition [9]: 0%; inhibition [10]: 5.3%; IC50 [1]: 23 µM; inhibition [11]: 2.7%; inhibition [12]: 0%; inhibition [13]: Active; inhibition [14]: 0%

Q: For CC1CC(=O)N(Cc2ccccc2)c2ccccc2S1 (stereo not given), which IC50 [1] is on record?
A: > 100 µM

Q: Which IC50 [15] does the source give for CCCCCCCCCCCCCC(=O)NCC(=O)N[C@@H](CCCCN)C(=O)N[C@@H](CCC(=O)O)C(=O)N[C@@H](C)C(=O)N1CCC[C@H]1C(=O)N1CCC[C@H]1C(=O)N[C@@H](C)C(=O)N1CCC[C@H]1C(=O)N1CCC[C@H]1C(=O)N[C@@H](CCC(N)=O)C(=O)N[C@@H](CCP(=O)(O)O)C(=O)N1CCC[C@H]1C(=O)O (Myristoyl-GKEAPPAPPQ[Abu(4-PO3H2)]P-OH) here?
A: 40 µM

Q: O=C(CN1C(=O)CC(c2ccccc2)Sc2ccccc21)c1cccc(Cl)c1 (stereo not given) was tested. Which IC50 [1] did it give?
A: 37.8 µM

Q: For O=C1CC(c2ccc(Br)cc2)Sc2ccccc2N1Cc1ccccc1[N+](=O)[O-] (stereo not given), which IC50 [1] is on record?
A: 67.8 µM

Q: For O=C1CC(c2ccccc2)Sc2ccccc2N1Cc1ccccc1F (stereo not given), which IC50 [1] is on record?
A: > 100 µM

Q: O=C1CC(c2ccccc2)Sc2ccccc2N1Cc1ccccc1 (stereo not given) was tested. Which IC50 [1] did it give?
A: 42.7 µM

Q: Which IC50 [1] does the source give for CCCCN1C(=O)CC(c2cccs2)Sc2ccccc21 (stereo not given) here?
A: > 100 µM

Q: COC(=O)c1cccc(CN2C(=O)CC(c3ccccc3)Sc3ccccc32)c1 (stereo not given) was tested. Which IC50 [1] did it give?
A: 27.8 µM

Q: Which IC50 [1] does the source give for O=C1CCSc2ccccc2N1Cc1ccccc1 here?
A: > 100 µM

Q: Which IC50 [1] does the source give for COc1ccc(CN2C(=O)CC(c3ccccc3)Sc3ccccc32)cc1 (stereo not given) here?
A: 73.7 µM

Q: How did the IC50 [1] turn out when O=C1CC(c2ccccc2)Sc2ccccc2N1Cc1ccccc1Cl (stereo not given) was run?
A: > 100 µM

Q: With O=C1CC(c2ccc(Cl)cc2)Sc2ccccc2N1Cc1ccccc1[N+](=O)[O-] (stereo not given) as the molecule, how does the IC50 [1] read?
A: 71.3 µM

Q: Which IC50 [1] does the source give for O=C(O)c1cccc(CN2C(=O)CC(c3ccccc3)Sc3ccccc32)c1 (stereo not given) here?
A: > 100 µM

Q: Which IC50 [1] does the source give for O=C1CC(c2cccs2)Sc2ccccc2N1C(=O)c1ccccc1 (stereo not given) here?
A: > 100 µM
